The source made the active and inactive calls. The rule behind the calls is not given here.
Columns and labels:
Mus musculus [1] = assay: Inhibition of LPS-induced serum IL-1beta production in nlrp3-/- C57BL/6 mouse at 10 mg/kg, ip pretreated before LPS challenge and measured after […] post LPS challenge by ELISA; format: functional, organism-based
[2] = Toxicity in human hCMEC/D3 cells assessed as reduction in cell viability at 20 uM; format: cell-based; settings: hcmec/d3, 20 µM
Outline: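 hCMEC/D3 cells (passage 25-35, EGM-2-based media) exposed to compound at 20 μM for 2 h; viability read by Live/Dead staining. Mean ± SEM from 3 independent experiments, ≥triplicates each.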

Mus musculus [3] = assay: Inhibition of LPS-induced serum TNFalpha production in C57BL/6 mouse at 10 mg/kg, ip pretreated before LPS challenge and measured after […] post LPS challenge by ELISA; format: functional, organism-based
Mus musculus [4] = assay: Inhibition of LPS-induced serum IL-1beta production in C57BL/6 mouse at 10 mg/kg, ip pretreated before LPS challenge and measured after […] post LPS challenge by ELISA; format: functional, organism-based

SMILES | inhibition (Mus musculus [1]) | Activity [2] | inhibition (Mus musculus [3]) | inhibition (Mus musculus [4])
C#CCNS(=O)(=O)c1ccc(CCN(Cc2cc(Cl)ccc2OCCC)C(=O)Cc2ccsc2)cc1 | inactive | Non-Toxic | inactive | Active
CC(C)(O)c1coc(S(=O)(=O)NC(=O)Nc2c3c(cc4c2CCC4)CCC3)c1 | – | – | – | Active
C#CCNS(=O)(=O)c1ccc(CCN(Cc2cc(Cl)ccc2OC)C(=O)C=C)cc1 | – | – | Active | Active
